This data set in a line: Toxicity liver stage against HepG2, at 10uM. Format: cell-based. Particulars: human, HepG2-A16-CD81EGFP cells; read-out: INHIBITION
Also noted: test concentration 10 uM, cell line HepG2-A16-CD81EGFP. The procedure, abridged:
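Uninfected HepG2-A16-CD81EGFP cells, 3 × 10^3 per well, 1536-well, plated on prespotted compound at 10 μM final, parasite-free screening media added to match infected plates; puromycin 10 μM positive, DMSO 0.5% negative; run in parallel with 48 h PbLuc assay at 37 °C, 5% CO2; viability by CellTiter-Glo luminescence, normalized to controls.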
In the case of `CN1CCOC(CN(C(=O)COc2ccccc2)c2nccs2)C1` (stereo unspecified), the cytotoxicity at 10 µM was -8.18%. The same measure for `CC(C)(C)S(=O)(=O)CCNC(=O)NCCCc1cccc(F)c1`: 17%; for `Cc1c(F)cccc1CN1CCn2nc(CNC(=O)N(C)C)cc2C1`: -19.4%; for `CN(C)c1ccc(CN2C[C@@H]3CC[C@H]2CN(C2CCOCC2)C3)cn1`: -3.62%.

`CC(c1cccnc1)N(C)Cc1cc(O)c2cc(F)ccc2n1` (stereo unspecified): the cytotoxicity at 10 µM was 10.8%. The result for `NCC1[C@H]2CN(Cc3ccccc3F)C[C@@H]12` (stereo partly specified) reads -7.52%; that for `O=C(CC1CCN(CCN2CCCCC2)CC1)N1CCOCC1`, -3.91%; that for `CN(C)CCNC(=O)c1cc2n(n1)CCN(C(=O)CC(C)(C)C)C2`, -1.85%.

Turning to `CCn1cc(CNC2CC(=O)N(CCc3cccc(Cl)c3)C2)cn1` (stereo unspecified), the cytotoxicity at 10 µM is -8.54%. The same measure for `Cn1cc(Br)c(C(=O)NCCCn2cc(Cl)cn2)n1`: -1.49%; for `O=C1CCC(=O)N1CCN1CCOC(c2ccsc2)C1` (stereo unspecified): 7.55%; for `Cc1nc(CN2CCC(CNC(=O)C3(C)CCCC3)CC2)oc1C`: 7.66%.

`Cc1cc(CCC(=O)N2CCOCC2)ccc1Br`: the cytotoxicity at 10 µM was determined as 12.5%.

Regarding `CCS(=O)(=O)N1C[C@H]2CN(Cc3cccc(F)c3)C(=O)[C@H]2C1`, the cytotoxicity at 10 µM stood at 0.442%.

For `CSC(C)C(=O)N1CCCN(c2ncccc2C#N)CC1` (stereo unspecified), the cytotoxicity at 10 µM is -1.2%. The result for `COCCNS(=O)(=O)c1ccc2c(c1)CCN(C(=O)c1cncn1C)C2` reads 9.65%. For `CCNC(=O)Nc1c(C)cnn1Cc1cc(F)ccc1F`, the cytotoxicity at 10 µM came to 5.28%.

`CCCN1CCN(Cc2cccc(OC)c2)[C@H]2CS(=O)(=O)C[C@H]21`: the cytotoxicity at 10 µM was -8.15%. For the compound `COCC1CN(C(=O)COc2ccccc2)Cc2ncn(C)c21` (stereo unspecified), the cytotoxicity at 10 µM amounted to 0.104%. The same measure for `Cc1cnn(CC2CCCN2C(=O)c2ccc(F)c(F)c2)c1` (stereo unspecified): -7.68%; for `Cc1cccc(C(=O)N(CCCO)S(=O)(=O)c2cccs2)c1`: 8.01%; for `Cc1ccnc2c1NC(=O)CN2C(=O)CCc1ccccc1`: -20.1%. Consider `O=C(NCCN1C(=O)c2ccccc2C1=O)c1scnc1Cl`, for which the cytotoxicity at 10 µM is -12.3%. Regarding `CCOC(=O)COC1CCN(C(C)=O)CC(=O)N(C)c2ccccc21` (stereo unspecified), the cytotoxicity at 10 µM amounted to 7.45%. The result for `CC(C)n1nc2c(cc1=O)CN(CCCN1CCCC1=O)CC2` reads -8.08%; that for `COCCn1cc(C(=O)N2CCCC2c2cccs2)c2ccccc21` (stereo unspecified), 23.7%; that for `O=C(CCC(F)(F)F)N1CCN(Cc2ccncc2)[C@@H]2CS(=O)(=O)C[C@@H]21`, -2.11%. The same measure for `CCOC(=O)N1CCN(C(=O)c2snnc2-c2ccccc2)CC1`: 0.847%. Consider `Cc1cnn(CCNCC(O)COc2ccc(F)cc2)c1` (stereo unspecified), for which the cytotoxicity at 10 µM is -1.76%. The same measure for `CCc1cnc(C)nc1NCCc1nc(N)cc(O)n1`: -0.264%; for `Cn1cnc2c1CCN(Cc1csc(C3CCCCC3)n1)C2`: -3.36%. The same measure for `COc1cc(OC)nc(N2CCC3(CC2)OCCCC3O)n1` (stereo unspecified): 2.67%; for `COCCCC(=O)NS(=O)(=O)c1ccc2c(c1)OCCCO2`: -2.77%; for `COc1cccc(C2c3c(n[nH]c3C)N=C3COC(=O)C32)c1O` (stereo unspecified): 65.8%. The result for `Cc1ccc(CN2CCC(NC(=O)c3scnc3C)CC2)cc1` reads -4.1%; that for `CSc1ccc(CNc2n[nH]c(C)n2)cc1`, -3.58%. In the case of `CNCCN1C(=O)CC[C@H]2CN(c3cnc4ccccc4n3)CC[C@H]21`, the cytotoxicity at 10 µM is -1.62%. For `Cc1ccoc1C(=O)N1CC[C@@H]2CN(C3CCOCC3)CCO[C@@H]2C1`, the cytotoxicity at 10 µM is -120%. For `Cc1cc(C)n(CC2CN(CCC(=O)NC3CCCCC3)CCO2)n1` (stereo unspecified), the cytotoxicity at 10 µM was -2.95%. In the case of `CN(Cc1ccccc1)S(=O)(=O)N1C[C@H](C2CC2)[C@@H](N)C1`, the cytotoxicity at 10 µM is -159%.

For the compound `CN(C)CCO[C@H]1CN(C(=O)c2cscn2)[C@@H]2COC[C@H]12`, the cytotoxicity at 10 µM came to 1.43%. `Cc1c(-c2ccccc2)nc2c(c(C)c(C)n2CCN(C)C)c1N`: the cytotoxicity at 10 µM is 24.6%. Regarding `CC(C)N1CCc2c(c(COc3cncnc3)nn2CC2CC2)C1`, the cytotoxicity at 10 µM came out at 1.7%. The same measure for `CCn1cnnc1C1CCN(C(=O)COc2ccc(Cl)cc2)CC1`: -3.39%; for `O=C(O)CC(CC(=O)N(Cc1ccsc1)C1CC1)c1cccs1` (stereo unspecified): 7.8%.

For the compound `CNc1cncc(C2CCN(C(=O)c3cnco3)CC2)n1`, the cytotoxicity at 10 µM was -5.68%. In the case of `CCc1nnc(CS(=O)(=O)c2ccc(C)c(C)c2)n1C`, the cytotoxicity at 10 µM amounted to 0.617%. The same measure for `CCN(Cc1noc(C)n1)C(=O)C(c1ccc(C)cc1)N(C)C` (stereo unspecified): -5.21%; for `CCOc1ccc(CN2CCC(c3[nH]ncc3C)C2)cc1CO` (stereo unspecified): -2.38%. The result for `COc1cccc(C(=O)Nc2n[nH]c(C3CCCO3)n2)c1` (stereo unspecified) reads 6%. The same measure for `NCC(=O)N1CCCC1c1n[nH]cc1-c1ccccc1F` (stereo unspecified): 2.37%; for `CCc1oc(C(=O)NCCc2nc(C(=O)O)cs2)cc1CN1CCCC1`: 19.3%; for `O=C(NC1CCCN(c2ccccc2Cl)C1)c1nc(=O)[nH][nH]1` (stereo unspecified): -10.9%.

On to `COCCNC(=O)[C@@H](C)[C@@H]1CCc2c(C)cc(OCC(=O)O)c(C)c2C1`, for which the cytotoxicity at 10 µM was 0.523%. `CNC(=O)c1cc(C)n(-c2cccc(OC)c2)c1C`: the cytotoxicity at 10 µM was -18.1%. The same measure for `Cc1nc(C)n(CC2CCCN2CC(=O)Nc2c(C)n[nH]c2C)n1` (stereo unspecified): -7.66%.

On to `CC(C)n1ccnc1C1CCN(C(=O)C2COc3ccccc3O2)CC1` (stereo unspecified), for which the cytotoxicity at 10 µM was -8.28%. The same measure for `CCC(C)(CNC(=O)Nc1nccs1)N1CCOCC1` (stereo unspecified): -6.46%; for `CN(C)C[C@@H]1CN(Cc2ccccc2C#N)C[C@@H]1CO`: -1.56%; for `COC(=O)c1cc(C(=O)N2CCN(C)CC2)n(-c2ccccc2)n1`: -13.2%. The result for `CCN(C)C1COC2(CCN(C(=O)c3ccc4[nH]ccc4c3)CC2)C1` (stereo unspecified) reads -5.96%; that for `COc1ccccc1C(C)CC(=O)N1CC[C@H](O)C1` (stereo partly specified), -55.7%.

As to `CCCS(=O)(=O)N1Cc2nccn2CC(CN(C)C)C1` (stereo unspecified), the cytotoxicity at 10 µM is -106%. The result for `CN1CC(Oc2ccccc2)=NC(SCC(=O)Nc2ccccc2Cl)=N1` reads -9.19%. The result for `COCCNC(=O)N1CCN(C(=O)c2nsc3ccc(C)cc23)CC1` reads 7%. Turning to `Cn1cnc2c1C(COCc1ccccc1)N(Cc1cccnc1)CC2` (stereo unspecified), the cytotoxicity at 10 µM was determined as 9.61%. The result for `O=C(c1ccc(F)cc1Cl)N1CCC(Nc2cccnn2)CC1` reads -8.08%. The result for `CCc1nc(CNCC2CCCN2c2cc(NC)ncn2)cs1` (stereo unspecified) reads -9.11%; that for `CCn1c(C)nnc1CN(C)C1CCN(Cc2ccon2)C1` (stereo unspecified), 0.793%; that for `CC(=O)c1cccc(NC(=O)CN2CCCCC2C)c1` (stereo unspecified), -0.684%. The result for `Cc1cccc(C(=O)N2CCCN(Cc3cnn(C)c3)CC2)n1` reads -10.5%. As for `O=C(NCc1ccccc1)[C@@H]1Cc2[nH]cnc2CN1CC1CC1`, the cytotoxicity at 10 µM came out at 3.17%. The same measure for `O=C(NC1CC1)C1=CC2(CCN(CCO)CC2)c2ccccc21`: 1.41%; for `CC(Nc1cccc2c1OCCO2)C(=O)Nc1ccc(Cl)cc1` (stereo unspecified): 2.84%; for `O=S(=O)(C1CC1)N1CCc2ncnc(-c3ccsc3)c2CC1`: 4.8%.

With `CC(C)c1nc(CNc2nccc(CCC(F)(F)F)n2)cs1`, the cytotoxicity at 10 µM stood at 1.24%. The same measure for `c1ccc2oc(CCCN3CCCC3Cn3cncn3)nc2c1` (stereo unspecified): -1.42%; for `CCn1cc(S(=O)(=O)Nc2cccnc2-n2cccn2)nc1C`: 3.21%.

As for `COCCNC(=O)C[C@@H]1COC[C@H]2CN(C(=O)COC)C[C@@H]12`, the cytotoxicity at 10 µM was -96.5%. The same measure for `CC(C)C(C)NC(=O)Nc1ccc(F)c(C(N)=O)c1` (stereo unspecified): -6.54%. The same measure for `CN1C(=O)C2(CCN(C(=O)c3ccccc3)CC2)c2cccc(F)c21`: 4.74%; for `CCC(NCCn1cccn1)C(=O)Nc1cc(C)on1` (stereo unspecified): 13.4%. With `CC1COCCN1C(=O)NCCCn1ccnc1` (stereo unspecified), the cytotoxicity at 10 µM was -44.9%. In the case of `Cc1ccc2c(c1)C(=O)NCC1(CCN(C(=O)c3sccc3C)CC1)O2`, the cytotoxicity at 10 µM is -11.7%. As to `Cc1cc(C(=O)N2CCC3(CCC(=O)N(CC(N)=O)C3)CC2)ccc1O`, the cytotoxicity at 10 µM is -7.5%. As for `O=C(NCCOCC1CC1)Nc1ccc(F)cc1`, the cytotoxicity at 10 µM was 9.28%.

As for `Cn1nc2c(cc1=O)CN(CC(=O)Nc1nncs1)CC2`, the cytotoxicity at 10 µM is -9.55%. Consider `O=C(NCCNc1cnccn1)N1CCCC(N2CCCC2)C1` (stereo unspecified), for which the cytotoxicity at 10 µM is -3.12%. For the compound `CS(=O)(=O)NC1CCN(C(=O)c2ccc(F)cc2)CC1`, the cytotoxicity at 10 µM was found to be 2.3%.

In the case of `CCN(CC1CCOC1)C(=O)c1ccccc1N1CCOCC1` (stereo unspecified), the cytotoxicity at 10 µM is -13.6%. Take `CNC(=O)CN(C)S(=O)(=O)c1c(Br)cc2[nH]c(=O)oc2c1Cl`: the cytotoxicity at 10 µM came to 1.36%. The same measure for `Cn1nc(COc2cccnc2)c2c1CCN(CC1CC1)C2`: -97.8%; for `CC(NC(=O)c1cccs1)C(=O)Nc1cccnc1N1CCCCC1` (stereo unspecified): -8.94%. The same measure for `CC(CNC(=O)C1(c2ccc(F)cc2)CC1)CN1CCCC1=O` (stereo unspecified): -8.26%; for `CC(C)(C)NC(=O)C1CCCCN1Cc1nccn1CC(F)(F)F` (stereo unspecified): 6.21%; for `Cc1nc(CN2CC[C@@H]3[C@@H](CCC(=O)N3CCc3c[nH]cn3)C2)co1`: 2.62%.

The values above are taken from ChEMBL document CHEMBL4513216, “Probing the Open Global Health Chemical Diversity Library for Multistage-Active Starting Points for Next-Generation Antimalarials” (ACS Infect Dis, 2020).
